Measured values of several laboratories.
Lines come from different studies, so protocols differ.
Target: Serine/threonine-protein kinase mTOR (MTOR, Homo sapiens, UniProt P42345)

Structure (SMILES)	assay	setting	measurement	value
CN1CCN(C(=O)c2ccc(NC(=O)Nc3ccc(N(C)c4ccnc(Nc5ccc(CS(C)(=O)=O)cc5)n4)cc3)cc2)CC1	binding	1 µM	remaining binding	100%
CCCCC(=O)Nc1ccc(-c2ccc3ncn(CCC)c(=O)c3c2)cn1	binding, competition with immobilised ligand	0.5 µM	remaining binding	67%
COc1ccc2oc(-c3ccc4nc(N)oc4c3)c/c(=N\c3ccccc3NC(=O)CCN)c2c1	cell-free assay	1 µM	remaining signal	7%
C=CC(=O)N1CCC([C@@H]2CCNc3c(C(N)=O)c(-c4ccc(Oc5ccccc5)cc4)nn32)CC1	enzyme activity, inhibitor	1 µM	inhibition	0%
C1=C/COCc2cc(ccc2OCCN2CCCC2)Nc2nccc(n2)-c2cccc(c2)COC/1	binding	0.1 µM	remaining binding	72%
CO[C@@H]1[C@H](N(C)C(=O)c2ccccc2)C[C@H]2O[C@]1(C)n1c3ccccc3c3c4c(c5c6ccccc6n2c5c31)C(=O)NC4	enzyme activity, inhibitor	1 µM	inhibition	0%
COc1ccc2[nH]c3c4[nH]c5ccc(OC)cc5c4c4c(c3c2c1)C(=O)NC4=O	binding	1 µM	remaining binding	100%
Cc1cc(O)c(-c2ccc([C@@H](C)CN(C)C)cc2)c2c1[nH]c(=O)c1sccc12	cell-free assay, inhibitor	0.1 µM	inhibition	9.2%
